Results: ChEMBL document CHEMBL4673342, “Lipid-Lowering Activities of Cucurbitacins Isolated from Trichosanthes cucumeroides and Their Synthetic Derivatives” (2020)
The source made the active and inactive calls. No cut-off for these calls is given here.

Key:
[1] = Induction of […] uptake in human HepG2 cells assessed as fold change at 5 uM by DIL probe based fluorescence assay; type: functional
In short: (§1)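 HepG2 cells (passages 4–11) in DMEM/10% FBS were treated with DMSO or compound at 5 µM, then given DiI-labelled human plasma LDL (20 µg/mL) for 3 h at 37 °C in the dark. After ice-cold PBS/0.4% albumin rinses, cell-bound dye was extracted with isopropanol and fluorescence read at 520–578 nm. Uptake rate is relative to DMSO. Positive control nagilactone B at 5 µM; n = 3.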

HepG2 [2] = test: Upregulation of LDLR protein expression in human HepG2 cells by Western blot analysis; type: functional, cell-based; settings: dose 1-20 µM
In short: (§2)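 HepG2 cells were cultured 12 h, then held a further 24 h in medium with 2% LPDS. Cells were treated with compound across a concentration range, lysed with protease/phosphatase inhibitors, and 30 µg protein was run on 8% SDS-PAGE and blotted to PVDF. Membranes were blocked in 5% milk and probed overnight at 4 °C for LDLR or PCSK9. Mean ± SEM, n ≥ 5.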

HepG2 [3] = test: Down regulation of PCSK9 protein expression in human HepG2 cells by Western blot analysis; type: functional, cell-based; settings: dose 1-20 µM; in short: as §2
HepG2 [4] = test: Induction of […] uptake in human HepG2 cells at 5 uM by DIL probe based fluorescence assay; type: functional, cell-based; in short: as §1

SMILES	fold change (FC) [1]	Activity (HepG2 [2])	Activity (HepG2 [3])	Activity (HepG2 [4])
CC(C)c1oc(=O)cc2c1[C@@H](O)[C@H]1OC(=O)[C@@]3(C)C[C@@H](O)[C@@H](O)[C@@]2(C)C13 (some centres not stated)	2.07	–	–	–
CC(=O)OC(C)(C)/C=C/C(=O)[C@](C)(O)[C@H]1[C@H](O)C[C@@]2(C)[C@@H]3[C@@H](O)C=C4[C@@H](CC(=O)[C@@H](O)C4(C)C)[C@]3(C)C(=O)C[C@]12C	–	Dose-dependent effect	Dose-dependent effect	–
CC(=O)[C@H]1[C@H](O)C[C@@]2(C)[C@@H]3CC=C4[C@@H](CC(=O)[C@@H](O)C4(C)C)[C@]3(C)C(=O)C[C@]12C	2.53	Dose-dependent effect	Dose-dependent effect	–
CC(=O)OC(C)(C)CCC(=O)[C@](C)(O)[C@H]1[C@H](OC(=O)c2ccccc2)C[C@@]2(C)[C@@H]3CC=C4[C@@H](C[C@H](OC(=O)c5ccccc5)C(=O)C4(C)C)[C@]3(C)C(=O)C[C@]12C	–	–	–	inactive
